Only a selection was taken, and hits are over-represented in it overall.
UPR CHOP act: activators of apoptotic arm of unfolded protein response (CHOP) | CHO-CHOP luciferase reporter, UPR activation, luminescence; percent of tunicamycin response over DMSO baseline | activation, % at 10 µM | 330,000 compounds, 0.34% hits;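 active = at 10 µM dose, activation of 40% or more, normalized to positive control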;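 also: 100% = tunicamycin at 10 µg/mL and 0% = DMSO alone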
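Assay system: CHO cells with stable CHOP pathway luciferase reporter; Buffer or medium: F12 plus 10% serum; Times: 16-18 h cell attachment, then 6 h compound exposure, 37 °C; Signal: luciferase luminescence; Read-out basis: percent activation relative to tunicamycin control; Control set: tunicamycin high control, DMSO low control.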
UPR XBP1 act: adaptive UPR (XBP1) activation | activation, % at 20 µM | CHO-XBP1 luciferase reporter, IRE1-XBP1 UPR activation, luminescence; percent of tunicamycin response, DMSO as zero | 330,000 compounds, 0.33% hits | AID 463104;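 active = versus positive control, 20 µM dose yields 30% or more activation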;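 also: 100% = tunicamycin at 10 µg/mL and 0% = DMSO only wells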
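Assay system: CHO-XBP1 luciferase reporter cells; Schedule: 6 h treatment, 37 °C; Detection: glow luminescence from Steady-Glo reagent; Benchmarks: high control tunicamycin 10 µg/mL final, low control DMSO vehicle only.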
Fh CTSL1 inh: cathepsin L1 inhibition, PFM18AAP counter-screen. recombinant F. hepatica cathepsin L1, Z-Leu-Arg-MCA fluorescence. inhibition, % at 5.96 µM. 300,000 compounds, 0.49% hits;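 active = inhibition above the mean of all tested compounds plus 3 SD, set per screening campaign, cut at about 17% in these data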;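 also: 0% = plate median of test compound wells and 100% = 1 µM Z-Phe-Ala-diazomethylketone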
CHOP inhibitor: CHOP inhibition in unfolded protein response. CHO-K1 CHOP-promoter luciferase, tunicamycin-induced, 15-18 h. inhibition, % at 10 µM. 220,000 compounds, 3.8% hits. AID 2732;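 active = compounds that reduced the stress-induced luciferase reporter signal by more than about 70% of percent inhibition, limit read from the data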;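 also: 0% = tunicamycin plus vehicle and 100% = wells without tunicamycin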
UCH37 DUB inh: inhibitors of human deubiquitinating enzyme UCH37. Q9Y5K5. inhibition, % (no concentration beside the values). purified proteasome/UCH37, Ub-AMC cleavage fluorescence. 330,000 compounds, 0.33% hits;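 active = mean inhibition over replicate wells above about 20%, limit read from the data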;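 also: 0% = compound-free wells with enzyme and 100% = wells lacking proteasome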
Target sequence (Q9Y5K5 whole entry, looked up): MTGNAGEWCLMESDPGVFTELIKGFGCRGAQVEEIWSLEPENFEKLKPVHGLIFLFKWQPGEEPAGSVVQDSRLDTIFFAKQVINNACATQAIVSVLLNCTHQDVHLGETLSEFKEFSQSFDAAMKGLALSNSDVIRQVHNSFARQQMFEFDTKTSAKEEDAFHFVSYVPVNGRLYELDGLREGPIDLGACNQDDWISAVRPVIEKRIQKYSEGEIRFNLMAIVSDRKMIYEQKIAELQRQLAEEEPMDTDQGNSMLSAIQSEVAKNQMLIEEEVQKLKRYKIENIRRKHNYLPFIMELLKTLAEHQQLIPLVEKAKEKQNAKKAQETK
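Test system – human UCH37 enzyme supplied as purified proteasome complex · Incubation – 30 min preincubation with enzyme, 25 min cleavage at room temperature · Detection – AMC fluorescence from Ub-AMC cleavage, excitation 355 nm, emission 460 nm · Benchmarks – no-proteasome wells (full inhibition) and compound-free wells (no inhibition)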
* marks the source's active call; other numbers are inactive results; i = inactive; nt = not tested or not shown.

SMILES | UPR CHOP act | UPR XBP1 act | Fh CTSL1 inh | CHOP inhibitor | UCH37 DUB inh
O=C(CN(Cc1ccccc1)S(=O)(=O)c1ccccc1)N/N=C/c1ccc([N+](=O)[O-])cc1 | -1 | -3 | 6 | 96* | nt
CCCc1nc2sc(C(=O)OCC)c(N)c2c2c1COC(C)(C)C2 | 3 | -3 | -2 | 81* | -438
COc1ccc(C=NNC(=O)c2ccccc2NC(=O)c2ccco2)c(OC)c1 | nt | nt | nt | nt | -3
O=C(NCc1ccc(Cl)cc1)C1CCN(S(=O)(=O)c2ccc(N3CCCC3=O)cc2)CC1 | 3 | -7 | 1 | nt | -1
NS(=O)(=O)c1ccc(NN=C/C=C/c2ccccc2[N+](=O)[O-])cc1 | nt | nt | nt | nt | 5
O=c1cc(-c2ccccc2)nc(SCc2ccccc2F)[nH]1 | -1 | -3 | 3 | -2 | 0
CC(C)Cn1c(=O)c(C(=O)N/N=C/c2cccc(F)c2)c(O)c2ccccc21 | 2 | 3 | -1 | 82* | nt
Cc1ccc(NC(=O)c2cc(N3C(=O)C=CC3=O)ccc2N2CCOCC2)cc1 | nt | nt | nt | 109* | -1
COC(=O)c1c(C)n(-c2ccc(OC)cc2)c2ccc(O)cc12 | -3 | -3 | -2 | 74* | 3
C/C(=N/NC(=O)CNc1ccc(Cl)cc1C)c1ccc(C)cc1 | -2 | 1 | -2 | 87* | nt
O=C(NN=Cc1ccc(O)cc1)Nc1cccc2nsnc12 | nt | nt | nt | nt | -7
CCOC(=O)Cn1nnnc1CN(CCc1ccccc1)Cc1cc2cc(CC)ccc2[nH]c1=O | 2 | 0 | 6 | 81* | -2
CC(=NNS(=O)(=O)c1ccc(C)cc1)c1c(O)c2ccccc2oc1=O | nt | nt | nt | nt | 10
CC(=NNC(=O)c1nnn(-c2nonc2N)c1CN(C)c1ccccc1)c1cccnc1 | nt | nt | nt | nt | 2
Cc1nn(-c2ccccc2)c2c1C(c1ccc(O)c(O)c1)N1C(=N2)C(Nc2ccccc2)=Nc2ccccc21 (stereo unspecified) | 0 | 0 | 38* | 5 | 1
CCC1OC23CCCCC2C(C#N)(C(=N)O3)C1(C#N)C#N (stereo unspecified) | 10 | -6 | 5 | 10 | 2
CC(=NNC(=O)c1cccs1)c1c(O)cc(C)oc1=O | nt | nt | nt | nt | 5
O=C(NN=Cc1cn(-c2ccccc2)nc1-c1cc2ccccc2o1)c1cccnc1 | nt | nt | nt | nt | -20
Cc1n[nH]c(=S)n1N=Cc1ccc(Br)o1 | nt | nt | nt | nt | -2
COc1cc(/C=C2\CCCc3c2nc2ccccc2c3C(=O)O)cc(OC)c1O | 0 | -2 | 2 | 5 | 15
COc1ccc(NC(=O)CSc2nnc(-c3ccccc3)n2N)cc1 | 0 | 2 | -2 | -6 | 1
Cc1cc(C(=O)c2ccccc2)c(NC(=O)CN2CCOCC2)s1 | -2 | -1 | -2 | 10 | 1
CCOC(=O)c1ccc(NS(=O)(=O)c2ccc(SC)cc2)cc1 | 1 | 0 | 2 | 78* | 4
CCOC(=O)c1c(C)[nH]c(C(=O)OCCOc2ccccc2C)c1C | nt | nt | nt | 74* | 2
Nc1c(N(CCC2=CCCCC2)C(=O)CCCOc2ccccc2)c(=O)[nH]c(=O)n1Cc1ccccc1 | 1 | -2 | 2 | nt | 0
SMILES | UPR CHOP act | UPR XBP1 act | Fh CTSL1 inh | CHOP inhibitor | UCH37 DUB inh
COC(=O)c1c(NC(=O)CC2Sc3ccc(C(F)(F)F)cc3NC2=O)sc(C)c1C (stereo unspecified) | 0 | 1 | -4 | 23 | -3
CS(=O)(=O)N(CC(=O)N1CCN(C(c2ccccc2)c2ccccc2)CC1)C1CCCCC1 | -1 | 3 | 1 | 79* | 3
O=[N+]([O-])c1ccc(CSc2nc3ccccc3o2)cc1 | 1 | 2 | 0 | 84* | 2
Cc1sc2nc(CSc3ccccc3)nc(N3CCOCC3)c2c1C | -2 | 3 | 1 | 72* | 2
Cc1n[nH]c(=O)nc1NN=Cc1cccs1 | nt | nt | nt | nt | 8
COc1ccc(C2CC(c3ccccc3)=NN2c2ccc(N)cc2)cc1 (stereo unspecified) | 3 | 1 | -1 | 91* | -7
CC(C)CCNC(=O)[C@H](CC(C)C)NC(=O)[C@H]1O[C@@H]1C(=O)O | 0 | -4 | 111* | 17 | nt
CN(C)CCCNC(=O)c1ccccn1 | -1 | 1 | -6 | -10 | 2
Cc1ccc(NC(=O)CCSc2nnc(-c3ccco3)o2)cc1 | 1 | 0 | -5 | 32 | 0
CCOc1ccc(N2C(=O)CC(Sc3nnnn3-c3ccccc3)C2=O)cc1 (stereo unspecified) | nt | nt | nt | 108* | 1
O=c1cc(N2CCN(c3cccc(Cl)c3)CC2)[nH]c(=O)n1C1CCCCC1 | -3 | 6 | -1 | 74* | -3
COc1ccc(-c2csc(NC(=O)c3ccc(S(=O)(=O)N4CCc5ccccc5C4)cc3)n2)cc1 | 1 | 4 | 4 | 12 | -27
O=C(O)c1ccc(NN=Cc2ccc(OC(=O)c3cccc(Cl)c3)cc2)cc1 | nt | nt | nt | nt | -13
Nc1ccc(-c2nc3ccc(C(=O)O)cc3s2)cc1 | nt | nt | 7 | 92* | i
Cc1ccc(C(=O)CCS(=O)(=O)c2ccc(F)cc2)cc1 | 4 | -3 | 30* | nt | 1
FC(F)(F)c1cc(Nc2ccccc2)nc(-c2ccccn2)n1 | 1 | -3 | 4 | nt | 3
CC(Nc1cc(N2CCOCC2)ccc1[N+](=O)[O-])c1ccccc1 (stereo unspecified) | -2 | 2 | 2 | 73* | 3
O=C(O)CCC(=NNC(=O)c1ccc(F)cc1)c1ccc(Br)cc1 | nt | nt | nt | nt | 5
CCCCOc1ccc(CSCCN)cc1Cl | 4 | 0 | -6 | 73* | 2
Cc1ccc2c(c1)N(Cc1ccc3c(c1)OCO3)C(=O)C(C)O2 (stereo unspecified) | -2 | 0 | 4 | -5 | 3
CC(=NOC(=O)NC1CCCCC1)c1sc(-c2ccccc2)nc1C | nt | nt | nt | nt | 0
O=C(CNC(=O)c1ccccc1Br)NN=Cc1cc(Br)ccc1O | nt | nt | nt | nt | -1
COc1cccc(C=NNC(=O)c2ccc(COc3ccc(Cl)cc3Cl)o2)c1 | nt | nt | nt | nt | 3
Cn1ccnc1Sc1cc(NCCCO)c([N+](=O)[O-])c2nonc12 | -2 | -7 | 0 | 96* | nt
Cc1cccc(C)c1OC(=O)c1ccccc1 | nt | nt | nt | nt | 1
SMILES | UPR CHOP act | UPR XBP1 act | Fh CTSL1 inh | CHOP inhibitor | UCH37 DUB inh
O=C(N/N=C1/C(=O)c2cccc3cccc1c23)c1ccc(Cl)cc1 | 10 | 4 | 3 | 72* | nt
COC(=O)NN=Cc1ccc(-c2cc(Cl)cc(Cl)c2)o1 | nt | nt | nt | nt | 0
O=C(Nc1ccccc1Cl)ON=Cc1ccncc1 | nt | nt | nt | nt | 1
CCCc1ccc(C(=O)Cn2nc(C(=O)O)c3ccccc3c2=O)cc1 | 1 | -2 | -11 | 86* | 6
Cc1cccc(NC(=O)CSc2nc3c([nH]c4ccccc43)c(=O)n2C)c1 | 9 | 18 | -1 | 79* | 0
CCCCNC(=O)OC(C)CNC(=O)Oc1cccc(C)c1 (stereo unspecified) | 0 | -1 | 26* | 22 | 1

Assay outcomes deposited in PubChem BioAssay by several laboratories.
